Values after ≈ are worked out from the molar mass of the structure shown.
Legend:
EMT6 [1] = experiment: Antiproliferative activity against mouse EMT6 NTRpuro cells after 18 hrs; format: functional, cell-based; details: EMT6, 18 h
V79 [2] = experiment: Selectivity ratio of IC50 for V79 NTR-ve cells to IC50 for V79 NTRpuro cells; format: functional, Cricetulus griseus
WiDr [3] = experiment: Antiproliferative activity against human WiDr NTRneo cells after 18 hrs; format: functional, cell-based
[4] = Antiproliferative activity against human Skov3 NTRneo cells after 18 hrs; format: functional, cell-based; details: SK-OV-3, 18 h
[5] = Toxicity in ip dosed CD1 nude mouse in DMSO/PEG; format: organism-based; details: in vivo
Method in brief: (§1)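 Maximum tolerated dose (MTD) determined in CD-1 nude mice after a single i.p. injection of prodrug, given in the vehicle named in each line.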

[6] = Selectivity ratio of IC50 for Skov3 NTR-ve cells to IC50 for Skov3 NTRneo cells; format: functional, Homo sapiens
[7] = Antiproliferative activity against human wild type Skov3 NTR-ve cells after 18 hrs; format: functional, cell-based
EMT6 [8] = experiment: Antitumor activity against mixed mouse EMT6/EMT6 NTRpuro cells injected in CD1 nude mouse assessed as cell kill at 178 umol/kg, ip in DMSO/PEG after 18 hrs; format: functional
V79 [9] = experiment: Clonogenic survival of 3% V79 NTRpuro cells in co-cultures with 97% V79 NTRoua after 5 hrs by MCL assay; format: functional, Cricetulus griseus
Method in brief: (§2)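 Multicellular layer cocultures of 3% V79-NTRpuro activators and 97% V79oua NTR-ve targets (ouabain-resistant), exposed to prodrug for 5 h. MCLs were then trypsin-dissociated and plated in ouabain or puromycin selective media for clonogenic survival. C10 (10% survival) interpolated for activators and targets; AC/TC ratio derived. Mean with SEM or range over independent experiments.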

WiDr [10] = experiment: Selectivity ratio of IC50 for WiDr NTR-ve cells to IC50 for WiDr NTRneo cells; format: functional, Homo sapiens
V79 [11] = experiment: Clonogenic survival of 97% V79 NTRoua cells in co-cultures with 3% V79 NTRpuro cells after 5 hrs by MCL assay; format: functional, Cricetulus griseus; method in brief: as §2
EMT6 [12] = experiment: Antiproliferative activity against mouse wild type EMT6 NTR-ve cells after 18 hrs; format: functional, cell-based; details: EMT6, 18 h
EMT6 [13] = experiment: Selectivity ratio of IC50 for EMT6 NTR-ve cells to IC50 forEMT6 NTRpuro cells; format: functional, Mus musculus
WiDr [14] = experiment: Antiproliferative activity against human wild type WiDr NTR-ve cells after 18 hrs; format: functional, cell-based
[15] = Partition coefficient at pH 7.4 by shake-flask method; format: physicochemical; details: octanol/water
Method in brief: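 Octanol-water partition coefficient by shake-flask at pH 7.4, reported with SEM.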

V79 [16] = experiment: Antiproliferative activity against chinese hamster wild-type V79 NTR-ve cells after 18 hrs; format: functional, cell-based; details: Cricetulus griseus, V79, 18 h
[17] = Solubility in alpha MEM; format: physicochemical
Method in brief: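 Solubility (mM) in α-MEM with 5% fetal calf serum at ambient temperature, measured by HPLC.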

V79 [18] = experiment: Antiproliferative activity against chinese hamster V79 NTRpuro cells after 18 hrs; format: functional, cell-based; details: Cricetulus griseus, V79, 18 h
V79 [19] = experiment: Clonogenic survival of V79 NTRoua cells after 5 hrs by MCL assay; format: functional, Cricetulus griseus
[20] = Stability in alpha MEM at 37 degC after 24 hrs; format: physicochemical; details: read-out: Stability
Method in brief: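 Percent parent compound remaining, by HPLC, after holding in α-MEM with 5% fetal calf serum at 37 °C for 24 h.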

EMT6 [21] = experiment: Antitumor activity against mixed mouse EMT6/EMT6 NTRpuro cells injected in CD1 nude mouse assessed as cell kill at 237 umol/kg, ip in DMSO after 18 hrs; format: functional
[22] = Toxicity in ip dosed CD1 nude mouse in DMSO; format: organism-based; details: in vivo; method in brief: as §1
[23] = Toxicity in ip dosed CD1 nude mouse in DMA/PEG; format: organism-based; details: in vivo; method in brief: as §1
EMT6 [24] = experiment: Antitumor activity against mixed mouse EMT6/EMT6 NTRpuro cells injected in CD1 nude mouse assessed as cell kill at 560 umol/kg, ip in DMA/PEG after 18 hrs; format: functional
WiDr [25] = experiment: Antitumor activity against human 100% WiDr NTRneo tumor cells injected in CD1 nude mouse assessed as growth delay at 560 umol/kg, ip in DMA/PEG; format: functional
Method in brief: (§3)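 WiDr-NTRneo tumours (100% NTR+ve, or 1:9 NTR+ve:NTR-ve mixtures) in CD-1 nude mice, given a single i.p. dose at MTD. Read-out is median growth delay to 15 mm mean diameter, plus tumours not palpable 100 days after treatment. Aziridine given at 200 µmol/kg as positive control in every experiment.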

EMT6 [26] = experiment: Antitumor activity against mixed mouse EMT6/EMT6 NTRpuro cells injected in CD1 nude mouse assessed as cell kill at 300 umol/kg, ip in acetate after 18 hrs; format: functional
WiDr [27] = experiment: Antitumor activity against human 100% WiDr NTRneo tumor cells injected in CD1 nude mouse assessed as growth delay at 300 umol/kg, ip in acetate; format: functional; method in brief: as §3
[28] = Toxicity in ip dosed CD1 nude mouse in sodium acetate; format: organism-based; details: in vivo; method in brief: as §1
EMT6 [29] = experiment: Antitumor activity against mixed mouse EMT6/EMT6 NTRpuro cells injected in CD1 nude mouse assessed as cell kill at 133 umol/kg, ip in DMA/PEG after 18 hrs; format: functional
WiDr [30] = experiment: Antitumor activity against mixed human 10% WiDr NTRneo/ 90% WiDr tumor cells injected in CD1 nude mouse assessed as growth delay at 1330 umol/kg, ip in DMSO/PEG; format: functional; method in brief: as §3
EMT6 [31] = experiment: Antitumor activity against mixed mouse EMT6/EMT6 NTRpuro cells injected in CD1 nude mouse assessed as cell kill at 1330 umol/kg, ip in DMSO/PEG after 18 hrs; format: functional

Row | SMILES | IC50 (EMT6 [1]) [µM] | Ratio IC50 (V79 [2]) | IC50 (WiDr [3]) [µM] | IC50 [4] [µM] | MTD [5] [µmol/kg] | Ratio IC50 [6] | IC50 [7] [µM] | Activity (V79 [9]) [µM] | Ratio IC50 (WiDr [10]) | Activity (V79 [11]) [µM] | IC50 (EMT6 [12]) [µM] | Ratio IC50 (EMT6 [13]) | IC50 (WiDr [14]) [µM] | logD [15] | IC50 (V79 [16]) [µM] | solubility [17] [µM] | IC50 (V79 [18]) [µM] | Activity (V79 [19]) [µM] | remaining at 24 h [20] [%] | MTD [23] [µmol/kg] | also measured
1 | O=C(NCCCO)c1cc(N(CCCl)CCCl)c([N+](=O)[O-])cc1[N+](=O)[O-] | 1.02 | 77 | 10 | 6.5 | 178 | 146 | 948 | 95 | 51 | 150 | 422 | 477 | 518 | 1.49 | 555 | 4100 (≈ 1680 µg/mL) | 7.7 | 3300 | 108 | – | LCK (EMT6 [8]): 0.44
2 | NC(=O)c1cc(N(CCCl)CCBr)c([N+](=O)[O-])cc1[N+](=O)[O-] | 0.1 | 237 | 0.69 | 0.84 | – | 280 | 226 | 3.4 | 236 | 8.2 | 150 | 2190 | 150 | 1.61 | 139 | 630 (≈ 249 µg/mL) | 0.59 | >300 | 62 | – | LCK (EMT6 [21]): >3.02; MTD [22]: 237 µmol/kg
3 | O=C(NCC(O)CO)c1cc(N(CCCl)CCCl)c([N+](=O)[O-])cc1[N+](=O)[O-] (configuration not stated) | 1.14 | 135 | 14 | 5.1 | – | 327 | 1710 | 95 | 79 | 510 | 839 | 803 | 984 | 0.93 | 1160 | 2900 (≈ 1230 µg/mL) | 10 | 3500 | 100 | 560 | LCK (EMT6 [24]): 1.49; Activity (WiDr [25]): 75 days
4 | O=C(NCCN1CCOCC1)c1cc(N(CCCl)CCCl)c([N+](=O)[O-])cc1[N+](=O)[O-] | 30 | 1.6 | 149 | 82 | – | 5 | 383 | 1500 | 1.7 | 3000 | 242 | 8.9 | 243 | 1.6 | 201 | 5200 (≈ 2410 µg/mL) | 130 | 3500 | 100 | – | LCK (EMT6 [26]): 0.07; Activity (WiDr [27]): 27 days; MTD [28]: 300 µmol/kg
5 | O=C(NCCO)c1cc(N(CCCl)CCCl)c([N+](=O)[O-])cc1[N+](=O)[O-] | 1.52 | 59 | 10 | 5.9 | – | 230 | 1250 | 95 | 65 | 210 | 570 | 386 | 666 | 1.38 | 312 | 1000 (≈ 395 µg/mL) | 12 | >1000 | – | 133 | LCK (EMT6 [29]): >2.02
6 | O=C(NCC(O)CO)c1cc(N(CCBr)CCBr)c([N+](=O)[O-])cc1[N+](=O)[O-] (configuration not stated) | 0.08 | 828 | 0.63 | 0.28 | 1330 | 1050 | 283 | 18 | 313 | 98 | 132 | 1670 | 166 | 1.25 | 275 | 1700 (≈ 874 µg/mL) | 0.34 | 675 | 102 | – | Activity (WiDr [30]): 22 days; LCK (EMT6 [31]): >3.36

From ChEMBL document CHEMBL1142960, “Synthesis and structure-activity relationships for 2,4-dinitrobenzamide-5-mustards as prodrugs for the Escherichia coli nfsB nitroreductase in gene therapy” (J Med Chem, 2007)
